The structures appear in SMILES notation. ≈ marks a conversion by molar mass, not a printed value.

By IC50 is commonly meant the concentration needed to halve the response being measured. A low value points to inhibition by little substance.

Type in all cases: functional, cell-based
Assay [1] deals with A549. The assay is described as follows: Cytotoxicity against human A549 cells after 3 days by SRB assay. Conditions: A549, 72 h. The method in brief:
(§1)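 Freshly trypsinized cells seeded at 1500–7500 per well, compound added from DMSO-diluted stock. After 3 days attached cells were fixed with cold 50% TCA, stained with 0.4% SRB, bound dye solubilized and read at 562 nm.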
(Sulforhodamine B stains cellular protein and so reports cell mass.)

Assay [2] deals with KB. The assay is described as follows: Cytotoxicity against human KB cells after 3 days by SRB assay. Conditions: 72 h. In short, it runs like this:
as §1

Assay [3] relates to KB. The assay is described as follows: Cytotoxicity against human vincristine-resistant KB cells overexpressing p-glycoprotein after 3 days by SRB assay. Conditions: 72 h. The method in brief:
as §1

Assay [4] deals with DU-145. The assay is described as follows: Cytotoxicity against human DU145 cells after 3 days by SRB assay. As to conditions: DU-145, 72 h. In short, it runs like this: as §1

`CC(C)=CCC1=C2O[C@H](C(C)(C)O)C[C@@]23C[C@H](CC=C(C)C)C(C)(C)[C@@](C(=O)C(C)C)(C1=O)C3=O`: the IC50 in assay [1], in assay [2], in assay [3] and in assay [4] was above 5 µg/mL throughout.
As to `C=C(C)CCC(C[C@@]12C[C@H]3[C@@H](C=C(C)C)[C@@](C(=O)c4ccc(O)c(O)c4)(C1=O)C(=O)[C@@](CC=C(C)C)(C2=O)C3(C)C)C(=C)C` (some centres undefined), the IC50 turned out to be 4.2 µg/mL (≈ 6.99 µM) in assay [1], 5.7 µg/mL (≈ 9.49 µM) in assay [2], 5.6 µg/mL (≈ 9.32 µM) in assay [3] and 4.1 µg/mL (≈ 6.82 µM) in assay [4].
The corresponding values for `CC(C)=CC[C@@H]1C[C@]23C[C@H](CC=C(C)C)C(C)(C)[C@](CC=C(C)C)(C(=O)C(C(=O)c4ccc(O)c(O)c4)=C2OC1(C)C)C3=O` [ISOXANTHOCHYMOL] are 4.4 µg/mL (≈ 7.3 µM), 4.5 µg/mL (≈ 7.47 µM), 5.2 µg/mL (≈ 8.63 µM) and 4.2 µg/mL (≈ 6.97 µM).
`C=C(C)CC[C@H]1C[C@@]23C[C@@H](CC=C(C)C)C(C)(C)[C@@](CC=C(C)C)(C(=O)C(C(=O)c4ccc(O)c(O)c4)=C2OC1(C)C)C3=O`: the IC50 in assay [1] was determined as 4.5 µg/mL (≈ 7.47 µM); in assay [2], 4.9 µg/mL (≈ 8.13 µM); in assay [3] it was 5.2 µg/mL (≈ 8.63 µM); in assay [4], 4.7 µg/mL (≈ 7.8 µM).
Consider `C=C(C)CC[C@H](C[C@@H]1C[C@]2(CC=C(C)C)C(=O)[C@@](C(=O)c3ccc(O)c(O)c3)(C(=O)C(CC=C(C)C)=C2O)C1(C)C)C(=C)C` [GARCINIALIPTONE D], for which the IC50 came out at 4.4 µg/mL (≈ 7.3 µM) in assay [1], 3.9 µg/mL (≈ 6.47 µM) in assay [2], 4.6 µg/mL (≈ 7.63 µM) in assay [3] and 3.3 µg/mL (≈ 5.47 µM) in assay [4].
The corresponding values for `C=C(C)CC[C@@H]1C[C@]23C[C@H](CC=C(C)C)C(C)(C)[C@](CC=C(C)C)(C(=O)C(C(=O)c4ccc(O)c(O)c4)=C2OC1(C)C)C3=O` [CYCLOXANTHOCHYMOL] are 4.5 µg/mL (≈ 7.47 µM), 5 µg/mL (≈ 8.29 µM), 4.9 µg/mL (≈ 8.13 µM) and 3.7 µg/mL (≈ 6.14 µM).
Take `CC(=O)O[C@H]1C(=O)[C@@]2(C)[C@H]([C@H](OC(=O)c3ccccc3)[C@]3(O)C[C@H](OC(=O)[C@H](O)[C@@H](NC(=O)c4ccccc4)c4ccccc4)C(C)=C1C3(C)C)[C@]1(OC(C)=O)CO[C@@H]1C[C@@H]2O` [PACLITAXEL]: the IC50 is 0.002 µg/mL (≈ 0.00234 µM) in assay [2], above 0.085 µg/mL in assay [3] and 0.002 µg/mL (≈ 0.00234 µM) in assay [4].
For the compound `C=C(C)[C@@H]1C[C@]23C[C@H](CC=C(C)C)C(C)(C)[C@](CC=C(C)C)(C(=O)C(C(=O)c4ccc(O)c(O)c4)=C2O[C@H]1C=C(C)C)C3=O` [GARCINIALIPTONE B], the IC50 worked out at 6.7 µg/mL (≈ 11.2 µM) in assay [1], 5.7 µg/mL (≈ 9.49 µM) in assay [2], 6.6 µg/mL (≈ 11 µM) in assay [3] and 7.3 µg/mL (≈ 12.2 µM) in assay [4].
Regarding `C=C(C)CCC(C[C@]12C[C@@H]3[C@H](C=C(C)C)[C@](C(=O)c4ccc(O)c(O)c4)(C1=O)C(=O)[C@](CC=C(C)C)(C2=O)C3(C)C)C(=C)C` (some centres undefined), the 50% inhibitory concentration (IC50) in assay [1] is 4.2 µg/mL (≈ 6.99 µM); in assay [2] it was 4.4 µg/mL (≈ 7.32 µM); in assay [3], 5.3 µg/mL (≈ 8.82 µM); in assay [4], 4.2 µg/mL (≈ 6.99 µM).
Take `C=C(C)CC[C@H](C[C@@H]1C[C@@]2(CC=C(C)C)C(=O)C3=C(O[C@H](C(C)(C)O)C3)[C@](C(=O)c3ccc(O)c(O)c3)(C2=O)C1(C)C)C(=C)C` [GARCINIALIPTONE C]: the IC50 in assay [1] was determined as 4.3 µg/mL (≈ 6.95 µM); in assay [2] it was 3.4 µg/mL (≈ 5.49 µM); in assay [3], 4.9 µg/mL (≈ 7.92 µM); in assay [4], 4.3 µg/mL (≈ 6.95 µM).

Source of the values: ChEMBL document CHEMBL1157087, “Cytotoxic polyisoprenyl benzophenonoids from Garcinia subelliptica” (J Nat Prod, 2010).
